{"data": "Results collected from several papers", "CDK4": "Cyclin-dependent kinase 4 (CDK4, Homo sapiens, UniProt P11802)", "CDK4 with cyclin D3": "Cyclin-dependent kinase 4, with cyclin D3 (CDK4, Homo sapiens, UniProt P11802)", "CDK4 with cyclin D1": "Cyclin-dependent kinase 4, with cyclin D1 (CDK4, Homo sapiens, UniProt P11802)", "note": "Compare with care: the assays were run in different laboratories."}
{"Compound": "COc1ccnn2ncc(-c3ccnc(N(C)C)n3)c12", "target": "CDK4", "read-out": "binding", "tested at": "1 µM", "remaining binding": "95%"}
{"Compound": "O=C(c1ccc(Nc2ncc(Cl)c(-c3ccc(Cl)s3)n2)cc1)N1CCC(N2CCCC2)CC1", "target": "CDK4 with cyclin D3", "read-out": "binding", "method": "competition with immobilised ligand", "tested at": "1 µM", "remaining binding": "0.9%"}
{"Compound": "C[C@@H](c1ccc(-n2cnc3c(N)ncnc32)cc1)N1CCc2nn(C)c(Cc3ccccc3)c2C1=O", "target": "CDK4 with cyclin D3", "read-out": "binding", "method": "competition with immobilised ligand", "tested at": "0.1 µM", "remaining binding": "68%"}
{"Compound": "c1cnn2ncc(-c3ccnc(N4CCC45COC5)n3)c2c1", "target": "CDK4 with cyclin D3", "read-out": "binding", "tested at": "1 µM", "remaining binding": "68%"}
{"Compound": "O=C(c1ccc(Nc2ncc(Cl)c(-c3cc4ccccc4s3)n2)cc1)N1CCC(N2CCCC2)CC1", "target": "CDK4 with cyclin D1", "read-out": "binding", "method": "competition with immobilised ligand", "tested at": "1 µM", "remaining binding": "3.6%"}
{"Compound": "CNC(=O)[C@@H]1CC[C@@H](n2c(-c3ccc4cnccc4c3)nc3ccc(C(=O)NCc4cccc(C(N)=O)c4)cc32)C1", "target": "CDK4 with cyclin D1", "read-out": "binding", "method": "competition with immobilised ligand", "tested at": "1 µM", "remaining binding": "100%"}
{"Compound": "c1ccc(N2CCN(Cc3nc4ccccc4[nH]3)CC2)nc1", "target": "CDK4", "read-out": "binding", "method": "competition with immobilised ligand", "tested at": "1 µM", "remaining binding": "100%"}
{"Compound": "CN(C)c1nccc(-c2cnc3ncccn23)n1", "target": "CDK4 with cyclin D1", "read-out": "binding", "tested at": "1 µM", "remaining binding": "51%"}
{"Compound": "Cc1c[nH]c2nccc(Oc3c(F)cc(Nc4cc(Cl)nc(N)n4)cc3F)c12", "target": "CDK4", "read-out": "cell-free assay", "method": "competition with immobilised ligand", "tested at": "0.1 µM", "remaining binding": "67%"}
{"Compound": "O=C(NCC1CCOCC1)c1n[nH]cc1NC(=O)c1c(F)cccc1F", "target": "CDK4", "read-out": "binding", "method": "competition with immobilised ligand", "tested at": "1 µM", "remaining binding": "92%"}
{"Compound": "C[C@@H]1CCN(c2nccc(-c3cnn4ncccc34)n2)C1", "target": "CDK4 with cyclin D3", "read-out": "binding", "tested at": "1 µM", "remaining binding": "76%"}
{"Compound": "CC(=O)c1c(NS(C)(=O)=O)c2cc(-c3ccc(Cl)cc3)c(-c3ccc(Cl)cc3Cl)nc2n(C)c1=O", "target": "CDK4 with cyclin D1", "read-out": "cell-free assay", "method": "competition with immobilised ligand", "tested at": "1 µM", "remaining binding": "100%"}
{"Compound": "c1cncc(-c2cccc(Nc3nccc(NC4CCCCC4)n3)c2)c1", "target": "CDK4", "read-out": "binding", "method": "competition with immobilised ligand", "tested at": "10 µM", "remaining binding": "100%"}
{"Compound": "Cc1cc(NC(=O)c2cccc(S(F)(F)(F)(F)F)c2)cc(-n2ccn3nc(-c4cccnc4)cc23)c1", "target": "CDK4", "read-out": "cell-free assay", "method": "competition with immobilised ligand", "tested at": "1 µM", "remaining binding": "79.3%"}
{"Compound": "C=CC(=O)N1CCC(C(=O)NCC(=O)N2CCN(c3nc(-c4cnc(N)nc4C(F)F)nc(N4CCOCC4)n3)CC2)CC1", "target": "CDK4", "read-out": "binding", "method": "competition with immobilised ligand", "tested at": "1 µM", "remaining binding": "92%"}
{"Compound": "CC(=O)N1CCC(c2ccc(C(=O)NC3=NCCN3)cc2C(F)(F)F)CC1", "target": "CDK4 with cyclin D1", "read-out": "cell-free assay", "method": "competition with immobilised ligand", "tested at": "1 µM", "remaining binding": "94%"}
{"Compound": "O=C(NCCCN1CCOCC1)c1ccc(Nc2ncc(Cl)c(-c3ccc(Cl)s3)n2)cc1", "target": "CDK4 with cyclin D1", "read-out": "binding", "method": "competition with immobilised ligand", "tested at": "1 µM", "remaining binding": "0.5%"}
{"Compound": "Cc1cnn2ncc(-c3ccnc(N(C)C)n3)c2c1", "target": "CDK4", "read-out": "binding", "tested at": "1 µM", "remaining binding": "95%"}
{"Compound": "CS(=O)(=O)NCC[C@H](NC(=O)c1cncc2c1cnn2-c1ccc(F)cc1)c1ccnc(S(C)(=O)=O)c1", "target": "CDK4 with cyclin D1", "read-out": "cell-free assay", "method": "competition with immobilised ligand", "tested at": "1 µM", "remaining binding": "100%"}
